Published values pooled from the literature.
Each line is one published result; the experiments were not run side by side.
Target: Ephrin type-A receptor 3 (EPHA3, Homo sapiens, UniProt P29320)
Residues used in one study (P29320 1-983): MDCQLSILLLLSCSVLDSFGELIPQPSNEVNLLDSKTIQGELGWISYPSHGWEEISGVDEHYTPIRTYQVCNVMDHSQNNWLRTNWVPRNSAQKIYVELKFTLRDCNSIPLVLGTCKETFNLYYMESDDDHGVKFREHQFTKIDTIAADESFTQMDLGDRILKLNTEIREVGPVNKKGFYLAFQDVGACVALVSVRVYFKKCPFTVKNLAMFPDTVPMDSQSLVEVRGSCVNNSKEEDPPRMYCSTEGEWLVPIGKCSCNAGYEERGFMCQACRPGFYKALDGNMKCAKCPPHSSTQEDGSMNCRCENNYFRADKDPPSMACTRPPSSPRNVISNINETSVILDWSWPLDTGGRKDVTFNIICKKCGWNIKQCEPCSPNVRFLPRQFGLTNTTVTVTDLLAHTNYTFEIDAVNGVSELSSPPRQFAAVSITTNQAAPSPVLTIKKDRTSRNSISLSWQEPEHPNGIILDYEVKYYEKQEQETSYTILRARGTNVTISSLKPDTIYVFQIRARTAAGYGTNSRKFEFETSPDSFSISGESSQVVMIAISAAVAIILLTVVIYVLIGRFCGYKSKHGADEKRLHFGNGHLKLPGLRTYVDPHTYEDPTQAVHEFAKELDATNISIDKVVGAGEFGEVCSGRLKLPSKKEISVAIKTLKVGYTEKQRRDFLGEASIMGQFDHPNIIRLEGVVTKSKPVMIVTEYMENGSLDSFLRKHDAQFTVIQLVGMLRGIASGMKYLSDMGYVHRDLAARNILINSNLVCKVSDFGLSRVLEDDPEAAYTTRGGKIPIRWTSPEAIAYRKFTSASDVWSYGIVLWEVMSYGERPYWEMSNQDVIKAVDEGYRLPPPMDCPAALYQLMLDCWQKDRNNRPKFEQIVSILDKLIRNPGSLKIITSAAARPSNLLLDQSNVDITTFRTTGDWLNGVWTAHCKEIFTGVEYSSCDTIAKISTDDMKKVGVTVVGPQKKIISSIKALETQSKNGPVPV

| SMILES | read-out | mode | technique | concentration | endpoint | result |
| --- | --- | --- | --- | --- | --- | --- |
| CN(c1nccc(-c2cnn3ncccc23)n1)C1CC1 | binding |  |  | 1 µM | remaining binding | 100% |
| Cc1cnc(NC2CCOCC2)nc1-n1cnc(C(=O)NC(CN)c2cc(F)cc(Cl)c2)c1 (stereo not shown) | enzyme activity | inhibitor | radiometric | 1 µM | remaining activity | 123% |
| Cc1cc(NC(=O)c2cccc3cc(-c4cccc5[nH]nc(N)c45)ccc23)ccc1F | enzyme activity | inhibitor |  | 0.1 µM | activity vs control | 103% |
| CC(C)(C)c1nc(-c2cccc(NS(=O)(=O)c3c(F)cccc3F)c2F)c(-c2ccnc(N)n2)s1 | enzyme activity | inhibitor | radiometric | 1 µM | remaining activity | 91% |
| CNC(=O)c1cc(Oc2ccc(NC(=O)Nc3ccc(Cl)c(C(F)(F)F)c3)cc2)ccn1 | enzyme activity | inhibitor |  | 10 µM | inhibition | 95% |
| CCOCCn1cc(C(=O)Nc2ccc(-n3nc(-c4cccnc4)cc3C(F)(F)F)cn2)ccc1=O | cell-free assay |  | competition with immobilised ligand | 1 µM | remaining binding | 99% |
| Cc1ccc(Nc2nccc(N(C)c3ccc4c(C)n(C)nc4c3)n2)cc1S(N)(=O)=O | enzyme activity | inhibitor |  | 10 µM | inhibition | 30% |
| CSc1nc(C)c(-c2ccnc(Nc3ccc(N4CCOCC4)cc3)c2)[nH]1 | cell-free assay | inhibitor |  | 10 µM | inhibition | -6.3% |
| Cc1noc([C@H]2C[C@@H](c3ccc(C(F)(F)F)cc3)CN(C(=O)N3CCS(=O)(=O)C3)C2)n1 | cell-free assay |  | competition with immobilised ligand | 1 µM | remaining binding | 100% |
| CC(C)(O)[C@H]1CC[C@H](Nc2ccc3ncc(-c4cccc(C(F)(F)F)c4)n3n2)CC1 | enzyme activity | inhibitor |  | 1 µM | remaining activity | 107% |
| CN(C)C1CCN(CC#Cc2nn(C3CCCC3)c3nc(NCc4ccccc4)ncc23)C1 (stereo not shown) | enzyme activity | inhibitor | FRET | 10 µM | inhibition | -3% |
| CCc1ccccc1C(=O)Nc1n[nH]c2c(C)c(F)c(C3C(C#N)=C(C)N(C)C(C)=C3C#N)cc12 | cell-free assay |  | competition with immobilised ligand | 1 µM | remaining binding | 100% |
| Nc1nc(Nc2ccc(S(N)(=O)=O)cc2)nn1C(=O)c1c(F)cccc1F | cell-free assay |  |  | 0.5 µM | remaining signal | 107% |
| COc1cc(Cl)c(C(=O)N[C@@H](CN[C@H]2CC[C@@H](N)CC2)Cc2ccc(C#N)cc2)cc1-c1ccc(CN[C@H](C)c2ccc(C)cc2)o1 | enzyme activity | inhibitor |  | 1 µM | remaining activity | 69% |
| N#CC1(c2ccccn2)CCN(Cc2cc(C(=O)N3CCCC3)c(=O)n3ccccc23)CC1 | cell-free assay |  | competition with immobilised ligand | 1 µM | remaining binding | 100% |
| O=C1NC(=O)c2cc(Nc3ccc(F)cc3)c(Nc3ccc(F)cc3)cc21 | cell-free assay |  |  | 0.5 µM | remaining signal | 96.6% |
| O=C(NCCCC1CCCCC1)c1ccc(CNC(=O)c2cnn(-c3ccccc3)c2C(F)(F)F)cc1 | cell-free assay |  | competition with immobilised ligand | 0.1 µM | remaining binding | 91% |
| Nc1ncnc2occ(-c3ccc(NC(=O)Nc4cc(C(F)(F)F)ccc4F)cc3)c12 | cell-free assay |  |  | 20 µM | remaining signal | 16% |
| CS(=O)(=O)CCNCc1ccc(-c2ccc3ncnc(Nc4ccc(OCc5cccc(F)c5)c(Cl)c4)c3c2)o1 | cell-free assay |  |  | 0.5 µM | remaining signal | 98.2% |
| CCCCN(CCCC)C(=O)CN1C[C@@H](c2cc(OC)c3c(c2)OCO3)[C@H](C(=O)O)[C@H]1CC(C)(C)CCC | cell-free assay |  | competition with immobilised ligand | 1 µM | remaining binding | 95.3% |
| COc1cc2ncnc(Nc3ccc(F)c(Cl)c3)c2cc1OCCCN1CCOCC1 | cell-free assay |  |  | 0.5 µM | remaining signal | 94.4% |
| O=C(O)[C@@H]1[C@@H](Cn2nnc3ccccc3c2=O)CC[C@H]1C(=O)c1ccc(OCCC2CCOCC2)cc1 | cell-free assay |  | competition with immobilised ligand | 1 µM | remaining binding | 100% |
